Shown are actives, neighbours in structure and some others; about 1.2% of the full set was active somewhere.
MsrA act = bovine methionine sulfoxide reductase A activation; purified bovine MsrA, absorbance read-out; 360,000 tested, 0.3% active; activation, % at 10.6 µM; in the data active = activation above about 7.5%;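 also: 0% = vehicle and 100% = reference activator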
proCasp3 act = activates human procaspase-3; activation, % at 8.5 µM; recombinant procaspase-3 D3A, Ac-DEVD-pNA absorbance 405 nm; 330,000 tested, 0.11% active; P42574;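 active = activation above the mean of all tested compounds plus 3 SD, cut at about 21% in these data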;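 also: 0% = DMSO alone and 100% = DMSO wells spiked with extra 5 µM PC-3 D3A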
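Assay system – Procaspase-3 D3A mutant, all three cleavage aspartates alanine · Controls – DMSO-only low control, 5 µM PC-3 D3A high control · Schedule – 1 h compound preincubation, 2 h substrate hydrolysis at 25 °C · Signal – 405 nm absorbance of p-nitroaniline, reads at 0 and 120 min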
MsrA inh = bovine MsrA inhibition. inhibition, % at 15.5 µM. AID 651718. 360,000 tested, 0.75% active. purified bovine MsrA, absorbance read-out; in the data active = inhibition above about 4.5%;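 also: 0% = vehicle wells with enzyme and 100% = reference inhibitor wells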
proCasp7 act = counter-screen for procaspase-3 activators: activators of human procaspase-7. recombinant procaspase-7, Ac-DEVD-pNA absorbance 405 nm; D23A/D198A/D206A triple mutant, cannot self-cleave; scale: DMSO 0, 5 µM enzyme 100. P55210. activation, % at 8.5 µM. AID 463210. 330,000 tested, 0.093% active;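 active = percent activation above the screen-wide mean plus 3 SD, cut at about 25% in these data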
Target sequence (P55210 whole entry D23A/D198A/D206A): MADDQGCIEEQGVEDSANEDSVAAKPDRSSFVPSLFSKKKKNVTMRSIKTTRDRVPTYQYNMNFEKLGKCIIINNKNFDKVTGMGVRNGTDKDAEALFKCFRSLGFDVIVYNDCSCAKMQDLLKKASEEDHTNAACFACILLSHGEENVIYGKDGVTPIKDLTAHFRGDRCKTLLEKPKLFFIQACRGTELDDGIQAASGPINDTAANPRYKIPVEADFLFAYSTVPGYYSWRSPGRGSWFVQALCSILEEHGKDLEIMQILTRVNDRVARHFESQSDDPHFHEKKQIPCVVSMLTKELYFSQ
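buffer or medium = Zinc-free HEPES/NaCl buffer, pH 7.4 | material = Procaspase-7 triple mutant (PC-7 D3A) | input = 2 µM procaspase-7 mutant as dispensed | signal = Epi-absorbance of released pNA at 405 nm, two timepoints | timing = 1 h preincubation, 2 h reaction | replicates = singlicate compound testing | evaluation = % activation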
PC3 dual counter = counter-screen for dual procaspase-3/7 activators: human procaspase-3 activation; activation, % at 8.5 µM; 290 tested, under 10 active; recombinant PC-3 D3A, Ac-DEVD-pNA absorbance 405 nm; aspartates 9, 28, 175 changed to alanine; 100% = enzyme control; shares compounds with proCasp7 act; AID 493114;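 active = mean percent activation across triplicates above a set limit taken from the earlier primary procaspase-3 screen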;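 also: 0% = DMSO wells and 100% = DMSO wells with 5 µM added PC-3 D3A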
Procasp7 act = activates human procaspase-7, confirming dual procaspase activators; shares compounds with proCasp7 act; recombinant procaspase-7, Ac-DEVD-pNA absorbance 405 nm; D23A/D198A/D206A mutant that cannot self-cleave; activation, % at 8.5 µM; 290 tested, under 10 active; AID 493115;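 active = mean activation above a set limit carried over from the earlier primary screen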;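 also: 0% = DMSO only and 100% = DMSO with added 5 µM PC-7 enzyme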
Active calls of the source: *.

For COc1ccc(CC(=O)Nc2nn(C)c3nc4c(C)cccc4cc23)cc1 the results were MsrA act -6.6, proCasp3 act 22.8*, MsrA inh -0.7, proCasp7 act 40.4*, PC3 dual counter -29.5 and Procasp7 act -35.1.
COc1ccc(Cn2c(/C=C/c3ccccc3)nc3ccccc32)cc1 was read as MsrA act -4.4, proCasp3 act 6.4, MsrA inh 1.8 and proCasp7 act 20.2.
CCCCCCCCN1C(=O)[C@@H](CC(=O)NCCCOC)C[C@@]2(C(=O)OC)C1=C[C@H](C(C)(C)C)O[C@@H]2C was read as MsrA inh -0.6.
Screening Cc1cccc(C2=NN(c3ccc(Br)cc3)[C@@H](C(=O)N3CCOC3=O)[C@@H]2c2ccccc2)c1 returned MsrA act -2.3, proCasp3 act 20.2, proCasp7 act 32.1*, PC3 dual counter -29.8 and Procasp7 act -33.4.
For COc1ccc(-c2cc3nc(-c4ccccc4)cc(N4CCC5(CC4)OCCO5)n3n2)cc1 the results were MsrA act -7.8, proCasp3 act 23.2*, MsrA inh -0.8, proCasp7 act 35.6*, PC3 dual counter -28.5 and Procasp7 act -36.0.
For Cc1cc(C)c(C#N)c(OCC(=O)c2ccc(Br)cc2)n1 the results were MsrA act -3.2, proCasp3 act 3.8, MsrA inh 0.1, proCasp7 act 45.7*, PC3 dual counter -5.3 and Procasp7 act -3.0.
`O=C(Nc1cccnc1)c1sc(Nc2ccccc2)nc1-c1ccccc1` gave MsrA act 0.9, proCasp3 act 9.6, MsrA inh 1.2, proCasp7 act 28.7*, PC3 dual counter 5.6 and Procasp7 act 1.0.
`COc1cccc(-c2cc3nc(-c4ccccc4)cc(N4CCCC(O)C4)n3n2)c1` (stereo not given) gave MsrA act -5.6, proCasp3 act 36.3*, MsrA inh 0.3, proCasp7 act 49.9*, PC3 dual counter -10.8 and Procasp7 act -11.0.
`COC(=O)C1=C(C)N(Cc2cccc(C(F)(F)F)c2)C(=NCc2cc(OC)c(OC)c(OC)c2)NC1c1ccccc1` (stereo not given) gave MsrA inh -0.8.
O=C(NNC1=Nc2ccccc2SC1)c1ccc(Cl)cc1 was read as MsrA act -10.6, proCasp3 act -7.1, MsrA inh 0.4 and proCasp7 act 5.2.
Screening CCOP(=O)(OCC)c1nc(-c2cccc3ccccc23)oc1NCCc1ccc(OC)cc1 returned MsrA act -1.6, proCasp3 act 21.8*, MsrA inh 1.1, proCasp7 act 29.5*, PC3 dual counter -28.3 and Procasp7 act -36.0.
O=C(NCc1ccccc1)C1=C[C@H](c2ccc3c(c2)OCO3)C[C@H](OCc2ccc(CO)cc2)O1 was read as MsrA act 0.3, proCasp3 act 4.8, MsrA inh 0.1 and proCasp7 act -6.1.
Screening O=C(Nc1sc2c(c1C(=O)NCC1CCCO1)CCCC2)c1cccs1 (stereo not given) returned MsrA act -1.3, proCasp3 act 16.4, MsrA inh 1.2, proCasp7 act 36.7*, PC3 dual counter 1.4 and Procasp7 act -1.9.
O=C(/C=C/C=C/c1ccccc1)CC1(O)C(=O)N(CCc2ccccc2)c2ccccc21 (stereo not given) was read as MsrA act -4.2, proCasp3 act -2.0, MsrA inh 1.5 and proCasp7 act 3.3.
Screening COc1ccc(S(=O)(=O)NCc2ccc(C(=O)N3CCN(Cc4ccccc4)CC3)cc2)cc1 returned MsrA act -3.8, proCasp3 act 7.6, MsrA inh -0.1 and proCasp7 act -10.5.
`COc1ccc(-c2nc3ccccc3nc2-c2ccc(OC)cc2)cc1` gave MsrA act -2.0, proCasp3 act 31.8*, MsrA inh 0.7, proCasp7 act 32.6*, PC3 dual counter -29.5 and Procasp7 act -35.6.
`C[C@@H]1C(c2ccccc2)=NN(c2ccccc2)[C@H]1C(=O)N1CCOC1=O` gave MsrA act -1.6, proCasp3 act -4.0, MsrA inh 0.6 and proCasp7 act 3.5.
For Cc1cccn2c(=O)c3cc(C(=O)NCc4ccccc4)c(=N)n(CCCN4CCOCC4)c3nc12 the results were MsrA act -1.9 and MsrA inh -0.1.
C[C@@H]1C(c2cccc(Cl)c2)=NN(c2ccc(Br)cc2)[C@H]1C(=O)N1CCOC1=O was read as MsrA act -1.7, proCasp3 act 21.9*, proCasp7 act 28.7*, PC3 dual counter -30.1 and Procasp7 act -36.0.

Screening results (PubChem)
